Calls of active or inactive are those of the source. No cut-off for these calls is given here.
Columns and labels:
[1] = target: T1, 5-hydroxytryptamine receptor 2A (Homo sapiens, UniProt P28223); test: Displacement of [3H]ketanserin from human 5HT2A receptor expressed in HEK293 cells; type: cell-based
[2] = target: T1, 5-hydroxytryptamine receptor 2A; test: Agonist activity at human 5HT2A receptor expressed in HEK293 cells by measuring intracellular calcium mobilization upto 10 uM; type: functional, cell-based
[3] = target: T2, 5-hydroxytryptamine receptor 2C (Homo sapiens) (UniProt P28335); test: Agonist activity at human 5HT2C receptor expressed in HEK293 cells by measuring intracellular calcium mobilization upto 10 uM; type: functional, cell-based
T2 sequence (whole entry): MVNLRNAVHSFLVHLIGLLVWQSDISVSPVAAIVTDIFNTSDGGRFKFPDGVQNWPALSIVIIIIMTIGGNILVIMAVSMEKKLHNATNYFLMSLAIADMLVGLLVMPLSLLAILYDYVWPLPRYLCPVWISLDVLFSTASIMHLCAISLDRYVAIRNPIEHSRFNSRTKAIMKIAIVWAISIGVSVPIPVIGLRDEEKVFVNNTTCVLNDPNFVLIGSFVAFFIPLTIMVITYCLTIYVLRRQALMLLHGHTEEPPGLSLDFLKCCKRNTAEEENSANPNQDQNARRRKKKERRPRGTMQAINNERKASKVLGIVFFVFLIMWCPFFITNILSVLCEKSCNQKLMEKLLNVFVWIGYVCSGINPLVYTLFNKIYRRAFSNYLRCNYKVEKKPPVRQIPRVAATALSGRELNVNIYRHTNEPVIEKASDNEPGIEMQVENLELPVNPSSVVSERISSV

[4] = target: T3, 5-hydroxytryptamine receptor 2B (Homo sapiens, UniProt P41595); test: Agonist activity at human 5HT2B receptor expressed in HEK293 cells by measuring intracellular calcium mobilization upto 10 uM; type: functional, cell-based
T3 sequence (P41595 whole entry): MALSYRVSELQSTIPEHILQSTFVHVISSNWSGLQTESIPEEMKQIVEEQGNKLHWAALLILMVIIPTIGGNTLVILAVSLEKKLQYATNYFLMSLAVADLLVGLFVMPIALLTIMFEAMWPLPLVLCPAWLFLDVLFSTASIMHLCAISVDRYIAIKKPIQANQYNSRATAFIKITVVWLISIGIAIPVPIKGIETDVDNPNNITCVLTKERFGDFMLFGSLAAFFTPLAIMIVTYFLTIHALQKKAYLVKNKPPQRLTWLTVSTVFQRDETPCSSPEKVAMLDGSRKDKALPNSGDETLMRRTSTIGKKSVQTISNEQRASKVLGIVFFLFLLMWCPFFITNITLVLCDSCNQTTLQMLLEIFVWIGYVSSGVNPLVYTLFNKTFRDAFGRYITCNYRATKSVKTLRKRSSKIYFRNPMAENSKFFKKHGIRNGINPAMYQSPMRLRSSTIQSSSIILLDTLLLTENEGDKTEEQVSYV

[5] = target: T4, 5-hydroxytryptamine receptor 2C (Homo sapiens, UniProt P28335); test: Displacement of [3H]mesulergine from human 5HT2C receptor expressed in HEK293 cells; type: cell-based
T4 sequence (P28335 whole entry): T2 sequence (whole entry)

[6] = target: T3, 5-hydroxytryptamine receptor 2B; test: Displacement of [3H]5-HT from human 5HT2B receptor expressed in HEK293 cells; type: cell-based
[7] = target: T2, 5-hydroxytryptamine receptor 2C (Homo sapiens); test: Antagonist activity at human 5HT2C receptor expressed in HEK293 cells by measuring intracellular calcium mobilization; type: functional, cell-based
In short: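 Antagonism measured as blockade of the 5-HT-evoked response at the human receptor, with affinity expressed as pKb.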

[8] = Ratio of drug level in brain to plasma in rat; type: ADME; details: brain and plasma
In short: (§1)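 Male rats (n = 3) received a 1 mg free base/kg iv bolus (2 mL/kg) of a 0.5 mg free base/mL solution in 25% (v/v) aqueous PEG400 containing 5% (v/v) DMSO. Brain penetration was assessed at 1 h.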

[9] = Clearance in rat blood; type: ADME, organism-based; details: whole blood; in short: as §1
[10] = Bioavailability in rat at 3 mg/kg, po; type: ADME, organism-based; details: in vivo
In short: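 Oral dosing was 3 mg free base/kg by gavage (5 mL/kg) to male rats (n = 3), from 0.6 mg free base/mL in 0.5% w/v Methocel with 5% DMSO. The iv reference arm was 1 mg free base/kg as a bolus (2 mL/kg) in 25% (v/v) aqueous PEG400 with 5% (v/v) DMSO, n = 3.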

T1 sequence (P28223 whole entry): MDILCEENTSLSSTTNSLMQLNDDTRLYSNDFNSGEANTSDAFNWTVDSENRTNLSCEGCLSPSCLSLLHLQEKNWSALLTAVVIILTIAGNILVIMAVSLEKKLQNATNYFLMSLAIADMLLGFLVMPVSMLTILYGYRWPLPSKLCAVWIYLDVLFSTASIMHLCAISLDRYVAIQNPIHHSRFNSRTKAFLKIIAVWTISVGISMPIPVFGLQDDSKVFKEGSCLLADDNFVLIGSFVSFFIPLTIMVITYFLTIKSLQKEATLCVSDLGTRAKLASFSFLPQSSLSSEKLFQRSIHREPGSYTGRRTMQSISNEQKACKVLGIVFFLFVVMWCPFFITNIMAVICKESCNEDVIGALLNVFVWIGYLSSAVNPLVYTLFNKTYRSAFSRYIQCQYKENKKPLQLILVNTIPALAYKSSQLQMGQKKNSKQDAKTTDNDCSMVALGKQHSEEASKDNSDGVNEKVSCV

Compound	Ki [1] [nM]	Activity [2]	Activity [3]	Activity [4]	Ki [5] [nM]	Ki [6] [nM]	pKb [7]	Kp [8]	clearance [9] [mL/min/kg]	bioavailability [10] [%]
COc1ccc(N2Cc3c(c4cc(Cl)c(Cl)cc4n3C)C2=O)cc1OCCN1CCCCC1	501	inactive	inactive	inactive	6.31	200	–	–	–	–
COc1ccc(N2Cc3c(c4cc(F)ccc4n3C)C2=O)cc1OCCN1CCC(C)CC1	158	inactive	inactive	inactive	2.51	63.1	8.6	–	–	–
COc1ccc(N2Cc3c(c4ccc(F)cc4n3C)C2=O)cc1OCCN1CCCCC1	> 10000	inactive	inactive	inactive	12.6	> 10000	–	–	–	–
COc1ccc(N2Cc3sc4ccccc4c3C2=O)cc1OCCN1CCCCC1	398	inactive	inactive	inactive	3.16	> 631	–	–	–	–
COc1ccc(N2Cc3c(c4cc(Cl)c(Cl)cc4n3C)C2=O)cc1OCCN1CCC(C)CC1	–	inactive	inactive	inactive	–	–	–	–	–	–
COc1ccc(N2Cc3c(c4ccccc4n3C)C2=O)cc1OCCN1CCCCC1.Cl	501	inactive	inactive	inactive	6.31	200	–	–	53	15
COc1ccc(N2Cc3c(c4ccc(Cl)cc4n3C)C2=O)cc1OCCN1CCCCC1	316	inactive	inactive	inactive	5.01	158	–	–	–	–
COc1ccc(N2Cc3c(c4cccc(F)c4n3C)C2=O)cc1OCCN1CCC(C)CC1	251	inactive	inactive	inactive	2.51	31.6	–	–	–	–
COc1ccc2c(c1)c1c(n2C)CN(c2ccc(OC)c(OCCN3CCC(C)CC3)c2)C1=O	–	inactive	inactive	inactive	–	–	–	–	–	–
COc1ccc(N2Cc3c(c4ccc(Cl)cc4n3C)C2=O)cc1OCCN1CCC(C)CC1	251	inactive	inactive	inactive	3.98	200	–	–	–	–
COc1ccc(N2Cc3c(c4cccc(F)c4n3C)C2=O)cc1OCCN1CCCCC1	–	inactive	inactive	inactive	–	–	–	–	–	–

The remaining lines, values ahead:

Ki [1] [nM]	Activity [2]	Activity [3]	Activity [4]	Ki [5] [nM]	Ki [6] [nM]	pKb [7]	Kp [8]	clearance [9] [mL/min/kg]	bioavailability [10] [%]	Compound
126	inactive	inactive	inactive	3.16	39.8	8.6	1	23	44	COc1ccc(N2Cc3c(c4cc(Cl)ccc4n3C)C2=O)cc1OCCN1CCC(C)CC1
> 794	inactive	inactive	inactive	1.58	200	8.7	–	–	–	COc1ccc(N2Cc3sc4ccccc4c3C2=O)cc1OCCN1CCC(C)CC1
251	inactive	inactive	inactive	15.8	251	7.5	–	–	–	COc1ccc(N2Cc3c(c4ccc(F)cc4n3C)C2=O)cc1OCCN1CCC(C)CC1
1000	inactive	inactive	inactive	31.6	794	–	–	–	–	COc1ccc2c(c1)c1c(n2C)CN(c2ccc(OC)c(OCCN3CCCCC3)c2)C1=O
158	inactive	inactive	inactive	2.51	> 1000	–	–	39	21	COc1ccc(N2Cc3c(c4cc(Cl)ccc4n3C)C2=O)cc1OCCN1CCCCC1
–	inactive	inactive	inactive	–	–	–	–	–	–	COc1ccc(N2Cc3cc4ccccc4cc3C2=O)cc1OCCN1CCCCC1
–	inactive	inactive	inactive	–	–	–	–	–	–	COc1ccc(N2Cc3c(c4cc(F)ccc4n3C)C2=O)cc1OCCN1CCCCC1
–	inactive	inactive	inactive	–	–	–	–	–	–	COc1ccc(N2C(=O)c3c(n(C)c4ccccc34)C2C)cc1OCCN1CCCCC1 (configuration not stated)
